Compound activity (PubChem)
The list is not random: actives were taken first. Their share in the collection is about 4.9%.
NF-kB neuron act: compounds increasing NF-kB expression in human neuronal cells; NF-kB reporter expression; active compounds read high; fold change at 12.5 µM; 190,000 tested, 1.6% active; in the data active = fold change above about 3.3
STAT3 act: increases IL-6 driven STAT3 reporter signal. U3A cells, IL-6 STAT3-luciferase reporter, luminescence; 100% = signal with IL-6 EC80 alone. activation (% of control), % at 5.6 µM. 190,000 tested, 0.91% active;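 active = activation above the screen-wide mean of compound activation plus 3 SD, cut at about 130% in these data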;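 note: 0% = background luminescence of wells with medium and substrate only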
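Material: STAT1-lacking human U3A cells, STAT3 luciferase reporter | Benchmarks: IL-6-only wells as 100% reference | Probe or stimulus: IL-6 (33 ng/mL) | Timing: Compound 1 h, then IL-6 6 h at 37 °C | Detection: Luminescence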
STAT3 inh-1: STAT3 signaling inhibition; U3A cells, IL-6 STAT3-luciferase reporter, luminescence; host cell line lacks STAT1; inhibition, % at 5.5 µM; 190,000 tested, 0.89% active; AID 862;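 active = inhibition above the mean inhibition across all screened compounds plus 3 SD, cut at about 44% in these data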;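 note: 0% = DMSO only wells and 100% = 100 µM nifuroxazide control wells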
STAT1 act: STAT1 signaling activation | 200,000 tested, 2.6% active | activation (% of control), % at 5.5 µM | NIH 3T3 STAT1-luciferase reporter, IFN-gamma, luminescence; 100% = IFN-gamma alone, no compound;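 active = activation above the screen-wide mean activation plus 3 SD, cut at about 130% in these data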;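 note: raw ratio to IFN-gamma control signal so 100% means no change and 0% no light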
STAT1 blocker: inhibitors of IFN-gamma induced STAT1 signaling; NIH 3T3 STAT1-luciferase reporter, luminescence; inhibition, % at 5.5 µM; 200,000 tested, 0.35% active; AID 920;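 active = inhibition above a set limit, the mean inhibition across all tested compounds plus 3 SD, cut at about 34% in these data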;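 note: 0% = IFN-gamma with DMSO and 100% = IFN-gamma with 300 µM nifuroxazide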
APP 5'UTR act: APP 5'UTR luciferase reporter activation; SH-SY5Y APP 5'UTR luciferase reporter, luminescence; zero percent = DMSO vehicle wells; activation, % at 2 µM; 190,000 tested, 1% active; AID 1276;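 active = activation above a set limit, based on mean plus 3 SD of controls, cut at about 140% in these data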
STAT3 inh-2: STAT3 inhibition, confirmation assay; U3A cells, IL-6 STAT3 luciferase reporter, luminescence; cell line lacks STAT1; 1,200 tested, 45% active; inhibition, % at 5.7 µM; shares compounds with STAT3 inh-1;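 active = inhibition above the hit cutoff computed for the primary STAT3 screen, cut at about 44% in these data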;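 note: 0% = IL-6 plus DMSO and 100% = IL-6 plus nifuroxazide control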
NFkB inh 2: inhibits NF-kappaB, counter-screen to STAT3 inhibitors; HEK293T NF-kB luciferase reporter, TNF-alpha induced; 1,200 tested, 36% active; shares compounds with STAT3 inh-1; inhibition, % at 5.7 µM;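 active = inhibition above the mean of solvent-only control wells plus 3 SD, cutoff set per campaign, cut at about 13% in these data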;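 note: 0% = TNF-alpha with DMSO and 100% = TNF-alpha with MG high control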
STAT1 inh 2: inhibits STAT1, counter-screen to STAT3 inhibitors; 1,200 tested, 27% active; shares compounds with STAT3 inh-1; inhibition, % at 5.7 µM; NIH 3T3 STAT1-luciferase reporter, IFN-gamma induced, luminescence;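 active = inhibition above the mean plus 3 SD of solvent-only control wells, limit set per screening run, cut at about 16% in these data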;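 note: 0% = DMSO with IFN-gamma and 100% = nifuroxazide control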
* hit, by the source's call; . = no result shown.

SMILES	NF-kB neuron act	STAT3 act	STAT3 inh-1	STAT1 act	STAT1 blocker	APP 5'UTR act	STAT3 inh-2	NFkB inh 2	STAT1 inh 2
CCN1/C(=C/c2sc(-c3ccccc3C)c[n+]2C)Sc2ccccc21	1.31	21.4	91.4*	71.2	29.9	-0.8	93.5*	53.8*	31.6*
Cn1cc(CN2CCc3c([nH]c4ccccc34)C2C(C)(C)C)cn1 (centres undefined)	.	132.6	-31.5	99.5	-1.3	-0.1	.	.	.
O=C(Nc1ccncc1)C1COc2ccccc2O1 (centres undefined)	1.03	90.2	16.4	96.3	4.0	-6.3	.	.	.
O=C(c1ccccc1)c1cnc(-c2ccc(Cl)cc2)s1	6.62*	63.5	47.9*	116.1	-18.0	122.8	21.3	-14.8	-70.0
CN(C)c1ccc(-c2nc3ccccc3n2C)cc1	2.07	34.8	77.1*	73.8	29.0	97.5	24.9	5.8	-65.9
CCOC(=O)c1c(C)[nH]c(C)c1C(=O)COC(=O)CNC(=O)C1CCCCC1	1.07	107.3	-6.2	102.0	-3.9	-20.7	.	.	.
O=C(NC1CCCC1)C1CCCN1C(=O)Nc1ccccc1 (centres undefined)	0.98	103.7	1.3	103.7	-4.0	-6.3	.	.	.
CCOC(=O)c1[nH]c2ccccc2c1NC(=O)c1ccc(S(=O)(=O)N2CCCCC2)cc1	0.57	120.9	-24.4	102.6	-2.8	-0.9	.	.	.
Cc1cccc(/C=C\c2nc3ccccc3c(=O)[nH]2)c1	1.2	67.1	39.2	144.0*	-46.8	157.7*	.	.	.
COc1ccc(-n2c(C)nc3c(cnn3-c3ccc(Cl)cc3)c2=O)cc1	1.09	60.1	51.9*	88.4	12.8	16.6	41.7	8.8	7.7
C=CC[n+]1c(/C=C2\C=Cc3cc(C)ccc3N2CC)ccc2ccccc21	1.07	24.5	88.5*	81.2	19.8	-20.2	87.7*	50.2*	26.4*
CCOc1ccc(C(=O)Nc2cc(C)on2)cc1	3.59*	65.7	46.0*	103.7	-4.1	108.6	2.4	-23.1	-52.2
O=C(c1cc(COc2c(F)cccc2F)on1)N1CCc2ccccc2C1	1.24	90.4	13.5	99.8	-1.6	9.6	.	.	.
Cc1c(Cl)cnc(NC(=O)COC(=O)c2ccc3ncsc3c2)c1Cl	1.15	57.9	49.8*	87.0	14.6	-5.7	35.0	11.8	7.9
Cc1ccoc1C(=O)Nc1ccc(CC(=O)O)cc1	0.58	51.8	57.4*	75.2	27.1	-78.9	50.9*	27.1*	13.7
COCCn1c(C)cc(C(=O)COC(=O)c2ccc[nH]c2=O)c1C	0.29	59.4	48.0*	74.8	28.2	-1.4	2.1	-4.2	-13.9
Cc1nc2cc3nc(C)sc3cc2s1	1.83	98.3	8.3	120.5	-23.2	44.5	.	.	.
COc1ccccc1-n1c(CCn2nc(C)c(Br)c2C)n[nH]c1=S	0.95	103.3	-1.1	98.6	1.6	-4.5	.	.	.
Cc1cc(S(=O)(=O)N2CCCCCC2)c(Cl)cc1Cl	0.87	97.2	4.4	100.0	0.1	-0.5	.	.	.
Cc1cccc(Cn2c(NCCO)nc3c2c(=O)n(C)c(=O)n3C)c1	0.87	59.9	52.0*	83.0	18.6	8.6	34.7	9.6	19.6*
COc1cccc2[nH]c3c(N4CCN(Cc5ccc6c(c5)OCO6)CC4)ncnc3c12	0.51	87.7	18.3	103.7	-4.0	-3.7	.	.	.
C=CCN=c1scc(-c2ccc3c(c2)NC(=O)CO3)n1/N=C(\C)c1ccccn1	0.75	39.2	75.3*	80.5	20.7	-51.6	74.4*	18.3*	22.0*
Cc1cc(C)c2nc(NC(=O)c3ccc(OCC4CCCO4)cc3)sc2c1 (centres undefined)	1.35	60.2	47.1*	107.3	-8.1	13.5	36.4	-0.2	-10.9
CCN(CC)c1ccc(/C=N/NC(=O)c2ccc(Br)o2)cc1	4.32*	106.8	-6.8	138.5*	-42.0	95.7	.	.	.
O=Cc1cc2ccccc2nc1SCCCF	1	116.1	-17.1	101.1	-1.8	-44.7	.	.	.
SMILES	NF-kB neuron act	STAT3 act	STAT3 inh-1	STAT1 act	STAT1 blocker	APP 5'UTR act	STAT3 inh-2	NFkB inh 2	STAT1 inh 2
Nc1ccc(CN2CCOCC2)cc1	0.92	102.5	-1.4	108.8	-10.6	15.4	.	.	.
Cc1sc2ncnc(NCC(C)(C)N3CCOCC3)c2c1C	0.71	61.2	47.2*	79.5	24.3	-8.8	56.0*	15.5*	18.5*
O=C(N/N=C/c1ccc(Cl)cc1Cl)c1n[nH]c2c1CCCC2	1.15	104.8	-4.9	120.0	-22.4	-10.2	.	.	.
Cc1ccc(Nc2nnc(SCc3cc(=O)n4ccsc4n3)s2)c(C)c1	0.88	107.5	-4.9	94.0	6.6	-3.6	.	.	.
COc1ccc(-c2nc3ccccc3s2)cc1O	1.41	24.8	92.3*	90.7	10.2	224.7*	53.4*	1.0	-15.9
COc1ccc(C(=O)Nn2c(SCC(=O)NCc3ccco3)nc3ccccc3c2=O)cc1	0.85	47.8	66.7*	92.9	8.9	76.7	34.4	23.7*	-50.4
CC(=O)Nc1nc(C2CC2)cc(-c2ccccc2)c1C#N	0.87	119.0	-19.1	90.4	9.2	-18.8	.	.	.
COc1ccc(CCNc2ncnc3c2oc2ccccc23)cc1OC	0.34	36.8	79.8*	77.3	24.9	-12.2	.	.	.
CC(=O)Nc1sc2c(c1C(N)=O)CCCC2	1.22	104.9	-4.7	105.2	-5.9	-7.4	.	.	.
CCOCC(=O)Nc1cc(C)on1	0.82	93.3	17.3	117.0	-20.6	6.1	.	.	.
COc1ccc(C(=O)c2ccccc2)c2c(O)ccc(C(=O)c3ccccc3)c12	1	46.0	65.2*	89.9	9.0	-9.4	61.6*	15.6*	-0.6
COc1ccc(NC(=O)c2cc3ccccn3n2)cc1	5.98*	66.5	45.7*	120.5	-22.6	149.1*	19.7	-29.3	-95.8
COc1ccc(-n2c(C)nc3c(cnn3-c3ccc(C)cc3)c2=O)cc1	0.97	75.7	32.8	97.6	4.2	-5.5	.	.	.
COc1ccccc1C(=O)Nc1nc(-c2ccc(S(=O)(=O)N3CCOCC3)cc2)cs1	0.28	37.0	76.4*	76.5	25.4	-18.5	74.0*	19.9*	20.1*
CCCOc1ccc(CSc2nc3ccccc3[nH]2)cc1	3.45*	50.0	59.1*	92.1	8.6	124.8	47.9*	-1.3	-16.2
COc1cccc(NC(=O)Nc2cc(C)ccc2F)c1	1.5	93.8	12.5	118.3	-20.2	42.1	.	.	.
CCCCNC(=O)c1ccccc1Cl	0.98	103.7	3.4	101.1	-1.1	-11.0	.	.	.
